# Columns and labels:
# [1] = system: Mycobacterium tuberculosis; assay: Antimicrobial activity against Mycobacterium tuberculosis H37Rv ATCC 27294 harboring pFCA-lux AB gene measured under aerobic condition after 8 days by luminescence analysis; type: functional; settings: H37Rv ATCC 27294, 192 h
# In short: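 MABA: replicating M. tb H37Rv exposed to compound aerobically for 8 days. […] Mean of at least two independent determinations ± SD.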
# [2] = system: Mycobacterium tuberculosis; assay: Antimicrobial activity against Mycobacterium tuberculosis H37Rv ATCC 27294 harboring pFCA-lux AB gene measured under anaerobic condition after 11 days by luminescence analysis; type: functional; settings: H37Rv ATCC 27294, 264 h
# In short: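 LORA: luminescence-based low-oxygen-recovery assay on nonreplicating M. tb, 11-day anaerobic exposure. MIC is the mean of at least two independent determinations ± SD.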
Structure (SMILES),MIC [1],MIC [2]
O=C(Nc1ccc(-c2ccc(F)cc2)cc1)O[C@@H]1COc2nc([N+](=O)[O-])cn2C1,1.3 µM,18 µM
O=C(Nc1ccc(-c2ccc(OC(F)(F)F)cc2)cc1)O[C@@H]1COc2nc([N+](=O)[O-])cn2C1,0.05 µM,> 32 µM
O=C(Nc1ccc(-c2ccc(C(F)(F)F)nc2)cc1)O[C@@H]1COc2nc([N+](=O)[O-])cn2C1,0.25 µM,4.1 µM
O=C(Nc1ccc(-c2ccc(F)nc2)cc1)O[C@@H]1COc2nc([N+](=O)[O-])cn2C1,0.13 µM,4.3 µM
O=C(Nc1ccc(-c2ccnc(C(F)(F)F)c2)cc1)O[C@@H]1COc2nc([N+](=O)[O-])cn2C1,0.75 µM,6.2 µM
O=C(NCc1ccc(-c2ccc(C(F)(F)F)cc2)cc1)O[C@@H]1COc2nc([N+](=O)[O-])cn2C1,0.24 µM,> 32 µM
O=C(NCc1ccc(-c2ccc(F)cc2)cc1)O[C@@H]1COc2nc([N+](=O)[O-])cn2C1,0.11 µM,4.5 µM
O=C(NCc1ccc(-c2ccc(OC(F)(F)F)cc2)cc1)O[C@@H]1COc2nc([N+](=O)[O-])cn2C1,0.52 µM,2.4 µM
O=C(NCc1ccc(-c2ccc(C(F)(F)F)nc2)cc1)O[C@@H]1COc2nc([N+](=O)[O-])cn2C1,0.69 µM,11 µM
O=C(O[C@@H]1COc2nc([N+](=O)[O-])cn2C1)N1CCN(c2ccc(OC(F)(F)F)cc2)CC1,0.033 µM,1.1 µM
O=C(O[C@@H]1COc2nc([N+](=O)[O-])cn2C1)N1CC[C@H](Oc2ccc(OC(F)(F)F)cc2)C1,0.06 µM,1.6 µM
O=C(O[C@@H]1COc2nc([N+](=O)[O-])cn2C1)N1CCC(Oc2ccc(C(F)(F)F)nc2)CC1,0.14 µM,27 µM
CN(Cc1ccc(OC(F)(F)F)cc1)C1CCN(C(=O)O[C@@H]2COc3nc([N+](=O)[O-])cn3C2)CC1,0.18 µM,26 µM
O=C(COc1ccc(-c2ccc(C(F)(F)F)cc2)cc1)N[C@@H]1COc2nc([N+](=O)[O-])cn2C1,0.25 µM,> 32 µM
O=C(N[C@@H]1COc2nc([N+](=O)[O-])cn2C1)OCc1ccc(-c2ccc(F)cc2)cc1,0.085 µM,4.2 µM
O=C(N[C@@H]1COc2nc([N+](=O)[O-])cn2C1)OCc1ccc(-c2ccc(C(F)(F)F)cc2)cc1,0.08 µM,4.5 µM
O=C(COc1ccc(-c2ccc(C(F)(F)F)nc2)cc1)N[C@@H]1COc2nc([N+](=O)[O-])cn2C1,0.69 µM,30 µM

Structure (SMILES),MIC [1],MIC [2]
O=C(COc1ccc(-c2ccc(F)nc2)cc1)N[C@@H]1COc2nc([N+](=O)[O-])cn2C1,0.69 µM,31 µM
O=C(COc1ccc(-c2ccc(OC(F)(F)F)cc2)cc1)N[C@@H]1COc2nc([N+](=O)[O-])cn2C1,0.18 µM,25 µM
O=C(COc1ccc(-c2ccc(F)cc2)cc1)N[C@@H]1COc2nc([N+](=O)[O-])cn2C1,0.17 µM,26 µM
O=C(Cc1ccc(-c2ccc(F)nc2)cc1)N[C@@H]1COc2nc([N+](=O)[O-])cn2C1,0.68 µM,> 32 µM
O=C(Cc1ccc(-c2ccc(C(F)(F)F)nc2)cc1)N[C@@H]1COc2nc([N+](=O)[O-])cn2C1,0.46 µM,> 32 µM
O=C(Cc1ccc(-c2ccc(OC(F)(F)F)cc2)cc1)N[C@@H]1COc2nc([N+](=O)[O-])cn2C1,0.22 µM,5 µM
O=C(Cc1ccc(-c2ccc(C(F)(F)F)cc2)cc1)N[C@@H]1COc2nc([N+](=O)[O-])cn2C1,0.44 µM,23 µM
O=C(Cc1ccc(-c2ccc(F)cc2)cc1)N[C@@H]1COc2nc([N+](=O)[O-])cn2C1,0.33 µM,11 µM
O=C(CO[C@@H]1COc2nc([N+](=O)[O-])cn2C1)Nc1ccc(OC(F)(F)F)cc1,0.24 µM,7.8 µM
CN(C(=O)N(C)[C@@H]1COc2nc([N+](=O)[O-])cn2C1)c1ccc(OC(F)(F)F)cc1,12 µM,> 64 µM
O=[N+]([O-])c1cn2c(n1)OC[C@@H](NC(=S)Nc1ccc(OC(F)(F)F)cc1)C2,8 µM,> 64 µM
O=C(NCc1ccc(OC(F)(F)F)cc1)N[C@@H]1COc2nc([N+](=O)[O-])cn2C1,0.27 µM,4.1 µM
CN(C(=O)O[C@@H]1COc2nc([N+](=O)[O-])cn2C1)c1ccc(OC(F)(F)F)cc1,0.21 µM,5.4 µM
O=C(NCc1ccc(OC(F)(F)F)cc1)O[C@@H]1COc2nc([N+](=O)[O-])cn2C1,0.25 µM,17 µM
O=C(COc1ccc(OC(F)(F)F)cc1)N[C@@H]1COc2nc([N+](=O)[O-])cn2C1,0.16 µM,10 µM
O=[N+]([O-])c1cn2c(n1)OC[C@@H](NCc1ccc(OC(F)(F)F)cc1)C2,0.22 µM,5.3 µM
O=[N+]([O-])c1cn2c(n1)OC[C@@H](OCc1ccc(-c3ccc(OC(F)(F)F)cc3)cc1)C2,0.35 µM,–
